In ChEMBL document CHEMBL1126191, “New antiinflammatory agents. 2. 5-Phenyl-3H-imidazo[4,5-c][1,8]naphthyridin-4(5H)-ones: a new class of nonsteroidal antiinflammatory agents with potent activity like glucocorticoids” (J Med Chem, 1992):

What was measured:
Mus musculus = test: Acute lethal toxicity (peroral administration), determined by observing the mortality for 7 days after the administration in mouse; format: organism-based; details: in vivo, po, 168 h
Summary of the method: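 Male dd mice of 20-25 g, three per group, given compound by mouth once. Mortality followed for 7 days, and the minimum lethal dose (MLD) was recorded in mg/kg po.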

Rattus norvegicus [1] = test: Antiinflammatory effect in rat paw edema model following 50 mg/kg p.o. administration.; format: functional; details: route oral
Rattus norvegicus [2] = test: Antiinflammatory effect (oral administration) on rat paw edema model (reversed passive Arthus reaction-induced paw edema) at 10 mg/kg; format: functional
Summary of the method: (§1)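 Reversed passive Arthus: male Wistar rats (~150 g, n=5) were dosed orally with compound in 5% arabic gum. Paw volume was measured by plethysmograph before dosing and 2 h after antigen. % inhibition was calculated vs controls, and ED50 came from log-dose linear regression.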

Rattus norvegicus [3] = test: Antiinflammatory effect (oral administration), on zymosan-induced rat paw edema at 25 mg/kg; format: functional
Summary of the method: (§2)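 Oral dosing in 5% arabic gum suspension to male Wistar rats (~150 g, n=5) 1 h before subplantar injection of 1% zymosan in saline into the hind paw. Paw volume was read by plethysmograph before dosing and 4 h after zymosan.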

Rattus norvegicus [4] = test: Antiinflammatory effect (oral administration) on rat paw edema model (carrageenan-induced paw edema) at 50 mg/kg; format: functional
Rattus norvegicus [5] = test: Antiinflammatory effect (oral administration) on rat paw edema model (reversed passive Arthus reaction-induced paw edema) at 5 mg/kg; format: functional; summary of the method: as §1
Rattus norvegicus [6] = test: Antiinflammatory effect (oral administration) on rat paw edema model (zymosan-induced paw edema) at 50 mg/kg; format: functional; summary of the method: as §2
Rattus norvegicus [7] = test: Dose of the compound (oral administration) showing antiinflammatory effect on rat paw edema model (carrageenan-induced paw edema, CPE); format: functional
Rattus norvegicus [8] = test: Oral dose required for antiinflammatory effect on zymosan induced rat paw edema.; format: functional; summary of the method: as §2
Rattus norvegicus [9] = test: Antiinflammatory effect (oral administration), on rat reversed passive Arthus reaction-induced paw edema at 5 mg/kg; format: functional; summary of the method: as §1
Rattus norvegicus [10] = test: Antiinflammatory effect of the compound(oral administration) on rat paw edema model(carrageenan-induced paw edema) at 50 mg/kg; format: functional
Rattus norvegicus [11] = test: Dose of the compound (oral administration) showing antiinflammatory effect on rat paw edema model (reversed passive Arthus reaction-induced paw edema, RPAR); format: functional; summary of the method: as §1
Rattus norvegicus [12] = test: Antiinflammatory effect of the compound (oral administration) on rat paw edema model (reversed passive Arthus reaction-induced paw edema, RPAR); format: functional; summary of the method: as §1
Rattus norvegicus [13] = test: Antiinflammatory effect of the compound(oral administration) on rat paw edema model(zymosan-induced paw edema) at 50 mg/kg; format: functional; summary of the method: as §2
Rattus norvegicus [14] = test: Antiinflammatory effect (oral administration) on rat paw edema model (reversed passive Arthus reaction-induced paw edema) at 100 mg/kg; format: functional; summary of the method: as §1

Row | Structure (SMILES) | MLD (Mus musculus) [mg/kg] | inhibition in vivo at 50 mg/kg (Rattus norvegicus [1]) [%] | inhibition in vivo at 10 mg/kg (Rattus norvegicus [2]) [%] | inhibition in vivo at 25 mg/kg (Rattus norvegicus [3]) [%] | inhibition in vivo at 50 mg/kg (Rattus norvegicus [4]) [%] | inhibition in vivo at 5 mg/kg (Rattus norvegicus [5]) [%] | inhibition in vivo at 50 mg/kg (Rattus norvegicus [6]) [%] | ED40 (Rattus norvegicus [7]) [mg/kg] | ED40 (Rattus norvegicus [8]) [mg/kg] | inhibition in vivo at 5 mg/kg (Rattus norvegicus [9]) [%] | inhibition in vivo at 50 mg/kg (Rattus norvegicus [10]) [%] | ED50 (Rattus norvegicus [11]) [mg/kg] | Inhibition (Rattus norvegicus [12]) [%] | inhibition in vivo at 50 mg/kg (Rattus norvegicus [13]) [%] | inhibition in vivo at 100 mg/kg (Rattus norvegicus [14]) [%]
1 | O=c1c2c(ncn2CCc2ccccc2)c2cccnc2n1-c1ccccc1 | > 300 | 2.2 | 5.6 | 25.7 |  |  |  |  |  |  |  |  |  |  | 
2 | O=c1c2c(nc(-c3ccccc3)n2Cc2ccccc2)c2cccnc2n1-c1ccccc1 |  |  |  |  | 0 | 1.2 | -4 |  |  |  |  |  |  |  | 
3 | O=c1c2c(ncn2Cc2ccccc2)c2cccnc2n1-c1ccccc1 | > 300 |  |  | 68.3 |  |  |  | 5.3 | 0.37 | 79.7 | 63 | 0.47 |  |  | 
4 | CCn1cnc2c3cccnc3n(-c3ccccc3)c(=O)c21 | 100 |  | 86.9 | 77.5 |  |  |  | 13.9 | 1.6 |  | 58.2 | 1.9 |  |  | 
5 | CC(C)Cn1cnc2c3cccnc3n(-c3ccccc3)c(=O)c21 | 300 |  |  | 69.7 |  |  |  | 9.1 | 0.19 | 61.8 | 57.4 | 0.97 |  |  | 
6 | O=c1c2c(ncn2CCCO)c2cccnc2n1-c1ccccc1 | > 300 |  |  | 58.1 |  |  |  | 33.5 | 4.8 | 41.3 | 42.6 | 3.7 |  |  | 
7 | CC(=O)OCCn1cnc2c3cccnc3n(-c3ccccc3)c(=O)c21 | > 300 |  | 11.8 | 41.6 |  |  |  | 40.3 | 19.4 |  | 42.2 |  |  |  | 
8 | CCCCCCn1cnc2c3cccnc3n(-c3ccccc3)c(=O)c21 | > 300 |  |  | 33.5 |  |  |  |  |  | 51.1 | 35.2 | 4.9 |  |  | 
9 | C=CCn1cnc2c3cccnc3n(-c3ccccc3)c(=O)c21 | > 300 |  |  | 67.3 |  |  |  | 21.9 | 2.7 | 22.7 | 67.8 |  |  |  | 
10 | CCCn1cnc2c3cccnc3n(-c3ccccc3)c(=O)c21 | 200 |  |  | 61.2 |  |  |  | 15.9 | 1.3 |  | 57.3 | 2 | 74.4 |  | 
11 | Cc1cccc(Cn2cnc3c4cccnc4n(-c4ccccc4)c(=O)c32)c1 |  |  | 33.5 | 33.3 |  |  |  |  |  |  | 18.4 |  |  |  | 
12 | CCOCCn1cnc2c3cccnc3n(-c3ccccc3)c(=O)c21 | > 300 |  |  | 57.4 |  |  |  | 15.5 | 6 | 50.3 | 56.7 | 3.2 |  |  | 
13 | COc1ccc(Cn2cnc3c4cccnc4n(-c4ccccc4)c(=O)c32)cc1 | > 300 | 37.8 |  | 66.9 |  |  |  |  | 0.93 | 59.2 |  | 2.3 |  |  | 
14 | CC(=O)Cn1cnc2c3cccnc3n(-c3ccccc3)c(=O)c21 | > 200 |  |  | 53.7 |  |  |  | 40 | 3.9 | 57.7 | 41.3 | 4.5 |  |  | 
15 | CC(O)Cn1cnc2c3cccnc3n(-c3ccccc3)c(=O)c21 (centres undefined) | 300 |  |  | 74.7 |  |  |  | 7.8 | 4.5 | 61.8 | 48 | 1.9 |  |  | 
16 | O=c1c2c(ncn2Cc2cccc(Br)c2)c2cccnc2n1-c1ccccc1 |  | 26.9 | 17.2 |  |  |  |  |  |  |  |  |  |  |  | 
17 | O=c1c2c(ncn2CC2CCCCC2)c2cccnc2n1-c1ccccc1 | > 300 | 34.7 | 62.9 | 49.8 |  |  |  |  | 11.8 |  |  | 5.7 |  |  | 
18 | COC(=O)c1ccc(Cn2cnc3c4cccnc4n(-c4ccccc4)c(=O)c32)cc1 |  |  |  |  |  |  |  |  |  | 9.2 | 8.7 |  |  | 9.9 | 
19 | CCCCn1cnc2c3cccnc3n(-c3ccccc3)c(=O)c21 | 300 |  |  | 55.5 |  |  |  | 15.4 | 2.1 | 49.9 | 45.8 | 4.8 |  |  | 
20 | Cc1ccc(Cn2cnc3c4cccnc4n(-c4ccccc4)c(=O)c32)cc1 | > 300 | 39.2 |  | 56.2 |  |  |  |  | 3.5 | 67.4 |  | 1.9 |  |  | 
21 | COc1cccc(Cn2cnc3c4cccnc4n(-c4ccccc4)c(=O)c32)c1 |  | 13 | 24 | 43.5 |  |  |  |  |  |  |  |  |  |  | 
22 | C[C@]12C=CC(=O)C=C1CC[C@@H]1[C@@H]2[C@@H](O)C[C@@]2(C)[C@H]1CC[C@]2(O)C(=O)CO [PREDNISOLONE] | > 300 |  |  |  |  |  |  | 4.7 | 1.2 |  |  | 74.2 |  |  | 
23 | NC(=O)N1C(=O)/C(=C(\O)c2cccs2)c2cc(Cl)ccc21 [TENIDAP] | > 300 |  |  |  |  |  |  | 14.8 | 41.2 |  |  |  |  |  | 4.8
